Measured values from the EternaBench riboswitch data.

Test system: MS2 coat protein
Test: apparent Kd, MS2 coat protein; higher = weaker binding; RNA-MaP array; FMN 200 µM where present
Outline: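 Stalled E. coli RNA polymerase transcribed the designs on Illumina sequencing-chip clusters. SNAP-549-labelled MS2 coat protein was titrated from 0.7 or 1.5 nM, doubling to 3 µM, without and then with constant ligand, in 100 mM Tris-HCl pH 7.5, 80 mM KCl, 4 mM MgCl2, BSA, DTT, yeast tRNA and Tween-20. Per-cluster binding curves were fitted to green signal normalised to red-channel RNA signal and control-cluster median Fmax. The apparent Kd is the median of the filtered fits.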

[1] = designed as: ON switch for flavin mononucleotide, no ligand
[2] = ligand present: flavin mononucleotide, designed as: ON switch for flavin mononucleotide
[3] = designed as: OFF switch for flavin mononucleotide, no ligand
[4] = ligand present: flavin mononucleotide, designed as: OFF switch for flavin mononucleotide

| Sequence | apparent Kd [1] [nM] | apparent Kd [2] [nM] | apparent Kd [3] [nM] | apparent Kd [4] [nM] |
| --- | --- | --- | --- | --- |
| GCUGUCGCGUGAGGAUAUGGUCGGCUGUGCUGACCAGAAGGCAUGUCGAUAGACAUGAGGAUCACCCAUGUGGUUAGGGCGGCU | 790 | 313 | – | – |
| UAGUAGAUCCGAGGAUAUACAAUCCGGAAACGGUACAUGAGGAUCACCCAUGUAGAAGGCGGAUCUACAGGUACUAAAGUACCA | – | – | 5.68 | 7.82 |
| AGACUGAAGCAAGGAUAUUGUAAGGUUAUUGUACAAGAAGGUGCUGUUUAUGUCUCUUAACAUGAGGAUCACCCAUGUUUUGAA | 19.7 | 19.1 | – | – |
| GUAGCAUGCCAAGGAUAUUCAUAUAGUAGGCAAACAUGAGGAUCACCCAUGUAAUGAUAGCAGUGGGAGAAGGUGGGAUGCUAC | 47.5 | 22.2 | – | – |
| CCUCUGUUAGGAUAUCAAACACUAUCUGCUCCAGAGUUAAGUGAGAAGGGACAUGAGGAUCACCCAUGUAAAAU | – | – | 26.9 | 33.7 |
| UUGGACGUCGUAGGAUAUGUAGGAUAUUCCUACAUGAGGAUCACCCAUGUUGACAUGGAAGAAGGGCAGAAGGACGAUGUCCAU | 548 | 8.38 | – | – |
| CGUCGAUACCAGAAGGACAUGAGGAUCACCCAUGUAGGAUAUGGGUGACCGGGAUGGCGGACACGCUGCCCGGGCACAUGCGAC | 10.6 | 7.79 | – | – |
| GUGCCUUGGGAGAAGGCAGUAUGCAAAGCAUCCUGAGGAUAUUCAUACCGGAAACGGACAUGAGGAUCACCCAUGUGGCACAAA | 864 | 57 | – | – |
| GCUAGUAUUGCAGGAUAUUGAGAAUAAUUUUGGCAAGAAGGGCAUUACAUGAGGAUCACCCAUGUUUUCCUUAGUCAUACUAGC | – | – | 6.39 | 5.85 |
| AAUAACAGAGGAUAUACAAAAAUAAAAGGAAACAAAAGAAAACAUGAGGAUCACCCAUGUAGAAGGCUGAAUAA | – | – | 21.1 | 18.9 |
| AAGGCGCUAGCAGGAUAUGUACAUGAGGAUCACCCAUGUAAAUCUGUAUCUGGUGAAGCGCAAGUAUAGAAGGGCUAACGCUGG | – | – | 4.71 | 6.2 |
| GGACGUCACAUGAACAUGAGGAUCACCCAUGUAAAUUCUCAUGAGGAUAUGGUUCCUAAUUGGAACCAGAAGGCAUGGACGUCC | 1450 | 408 | – | – |
| AAAAAACAUGAGGAUCACCCAUGUGAGGAUAUCCAAAAGUUAAAUAAAAAGACGAAAAGGAGAAGGCGCAAAAA | – | – | 110 | 84.2 |
| GAACGUGAUGUAAGGAUAUGUAGCCAUCGAGGCGUAUAGAAGGUACAUGAGGAUCACCCAUGUGAGCUCGUUAU | – | – | 36.7 | 44.6 |
| GUGUACAGAGGAUAUGCACGAGGAGUUACGAAAGUAACUUCACAUGAGGAUCACCCAUGUAGAAGGCUGUACAC | – | – | 14.4 | 17.8 |
| ACGCAGAGAGGAUAUACAUGAGGAUCACCCAUGUAUAAACGCACUAACUCUCCUCACUGUAGAAGGCUCAUGCA | – | – | 11.7 | 20.4 |
| AUCAGCUCGUCAGGAUAUACGUCACUGCGUCAGCAGUGUGAUAAGAUCACAUGAGGAUCACCCAUGUAGAAGGGACGAGCUGAU | – | – | 8.48 | 72.3 |
| AUUUUGUCAGGAUAUGACUAGUAGCACGAAAGUGCUACUACUUAGAAGGGACAUGAGGAUCACCCAUGUAUUCC | – | – | 15.2 | 16.1 |
| UGGUACAUGGGAGGAUAUCAUGUGGACACAUGAGGAUCACCCAUGUCGAUGGAGACAUCGGAGAUUGAGAAGGCCCAUGUACCU | 390 | 12.7 | – | – |
| AAAAAAAAAGUGCAGGAUAUCCUCAUGGCUACAUGAGGAUCACCCAUGUGAAGAAAAGCACAUGAGGAGAAGGGCACAAAAAAAAA | 23.4 | 12.3 | – | – |
| CACUCACAUGAGGAUCACCCAUGUCCUAGGAGGUCAGGAUAUAGCUCGGAUGCGUUGAGGCUAGAAGGGACAGGUU | 79.5 | 88.6 | – | – |
| UAGUUAUUCACAGGAUAUCGCCUCUUAUUACAUGAGGAUCACCCAUGUUUAGUUAGUUACAUGUUCGAGAAGGGUGUAGUUGUU | – | – | 554 | 819 |
| UUCAUCAAUGAAGGAUAUCUAUAUCCAACAUGAGGAUCACCCAUGUUGAGGAUCACCUAUGUAAAGGAGAAGGUUAAUAUAACU | 6.83 | 6.32 | – | – |
| CCGUCGCUUAGCGCUCCUCAUACAUGAGGAUCACCCAUGUACAGAAGGCGGAGGGCCAGGCCCACCGAGGAUAUGUAAGUGUGA | – | – | 73 | 73.2 |
| UUUGAGUGAGGAUAUUGCACCUCUGGGUCACCUCAGAGGUUUGAGAAGGCACAUGAGGAUCACCCAUGUUCCGC | – | – | 19.7 | 32.2 |
| GGAUGACAAAGUCAUCCUAUUCGAACAUGAGGAUCACCCAUGUAGGAUAUGCUACAGAAACUGUAGCAGAAGGACAUGUGCUUU | – | – | 34.1 | 151 |
| CAGCGAAAGUAGAAGGCAGUACUGAUACAGUACUGAGGAUAUACAUGAGGAUCACCCAUGUACAAAAGCUGGAAAUAAAUAAAA | – | – | 6.56 | 6.81 |
| CCUGGCUUAGGAUAUACAGGAACCGAGAACCCGGAAGUGAAACAUGAGGAUCACCCAUGUAGAAGGAAGAAAGC | – | – | 26.8 | 23.1 |

| Sequence | apparent Kd [1] [nM] | apparent Kd [2] [nM] | apparent Kd [3] [nM] | apparent Kd [4] [nM] |
| --- | --- | --- | --- | --- |
| UAGGUACGAGGAUAUACAUAGAUACAGACACAUGUAGAUGUACAUGAGGAUCACCCAUGUAGAAGGCGUAUAUA | – | – | 67.8 | 237 |
| UUUCAGCUCACAUGAGGAUCACCCAUGUCCGUUCGCCCGGACAGAAGGCACCCAUAACAAUGCGGUGAGGAUAUGUCAGCAAGG | 141 | 14 | – | – |
| GCGUACAUAUCAGGAUAUCAUUGUAUUGUUUAACUCAGUGUAUACAUGAGGAUCACCCAUGUUCUUGAGAAGGGAUUACUACGC | – | – | 14.1 | 15.4 |
| CCGCUGUGAGGAUAUUAGUAGUAGUCAGAAUAGACUAUUACUGAGAAGGCACAUGAGGAUCACCCAUGUUGCGG | – | – | 30.8 | 39 |
| UGAUCGAGAGAUCUUAGAUUCUGGUAGGAUAUACAUUAAAAUAGCUUUACAUGAGGAUCACCCAUGUAGAAGGACUAGAGUCUA | – | – | 7.8 | 8.67 |
| CGCAAUAUACAGAAGGAGUUAUUUAGAGGAUUACUAGGAUAUGUUCACAUGAGGAUCACCCAUGUCAUAUGGAGUUUUAUUGCG | – | – | 9.43 | 8.27 |
| AGGCCGCUACGCCGGCUUCACGCACAGGAUAUGCAGUUACAUGAGGAUCACCCAUGUGGCCAUGUGCAGAAGGGUGGUUCGCGA | 39.5 | 18.6 | – | – |
| CCAGCAACAUGAGGAUCACCCAUGUAGGAUAUCGCUAUUGUAAUCAUGAAACAUGAUUACAAUAGCGAGAAGGACAUAUGCUCC | – | – | 7.53 | 10.2 |
| UCACGUCACCAAGGAUAUACCCGAAGAUCCAUGGUAGAAGGUGGUGACAUGAGGAUCACCCAUGUCCGCGCGGACAAGUGUGUU | – | – | 118 | 26.7 |
| CAGAAGUCAGGAUAUGCAUGGCGGGACUUGCGUCGUGGCGUGCAGAAGGGACAUGAGGAUCACCCAUGUGGAGA | – | – | 138 | 224 |
| GGAUGACAAAGUCAUCCAAAUCGAACAUGAGGAUCACCCAUGUAGGAUAUCCUACUGAAACAGUAGGAGAAGGACAUGUGCUUU | – | – | 52.9 | 157 |
| UUAAAUCAUGUAGGAUAUGCAUGGCGAAGCUACGCAGAAGGACAUGAGGAUCACCCAUGUUCUAGCUACCGAGUACGGUGGCAA | – | – | 20.6 | 86.3 |
| CUGGGCGGAGGAUAUGCGGGUUGGGCAUAAGUUCGGCUGGGACAUGAGGAUCACCCAUGUAGAAGGUUGUUCGG | – | – | 40.3 | 40 |
| CAUCUGGUGCAGAAGGGACAUAGGGUCCUUUGGUCGCUAAGUAUCCCACAUGAGGAUCACCCAUGUCAGGAUAUGUAUCUGGAU | – | – | 15.9 | 30.1 |
| ACACAUGAGGAUCACCCAUGUAGCUGGCGUCUGCACCAGCCACAGGAUAUACGGCAACACAAACCGUAGAAGGGUGAUAAACAC | 56.3 | 27.3 | – | – |
| UGGUACUACGGAGGAUAUCAUGUAAAUACAUGAGGAUCACCCAUGUCGUACGAGAGUACGGAGAUUGAGAAGGCCGUAGUACCU | 25.6 | 15.6 | – | – |
| UUUCAGUCAGGAUAUCGUUAAUUUAAUUGUUUGUAUUAGUUCGAGAAGGGACAUGAGGAUCACCCAUGUACUCU | – | – | 19.6 | 20 |
| ACAUGAGGAUCACCCAUGUAGAAUGAAGAAGGUAGAUACUUGAGGCUCACCCAUGUACAUAGGACUAAGGAUAUUCUAAUAAUU | 25 | 22 | – | – |
| CGCAUACUAGGAUAUACAUGAGGAUCACCCAUGUCGCCGGGCCCACUCAUACUAAAACGUAGAAGGAGUUUGCC | – | – | 18.5 | 18.8 |
| CCCUCACAUGAGGAUCACCCAUGUUAGGAUAUCUACCAGGAGCUAUGAUUAGCCCAACGGAGAAGGAACGUGCA | – | – | 17.9 | 17.4 |
| UUUGCAUUCCGAGGAUAUUCAUUUAAUGUCUUCACAUGAGGAUCACCCAUGUGGCGCUUGCGCCGGGAGAAGGCGGUUUGCUUU | 28.6 | 29.3 | – | – |
| UGUAACCGAGGAUAUACAUGAGGAUCACCCAUGUAAUGUAGUAUAGUGUGUGUGAGGUGUAGAAGGUGGGAUGU | – | – | 93.4 | 97.2 |
| GUGGCUCCCACAGGAUAUCCACAUGAGGAUCACCCAUGUCUAAUUAACAAAGGAGAAGGGUGGGACAACUCUGGUGACUGAGAG | 28.9 | 5.45 | – | – |
| GGUUAAUAUCGAGGAUAUGUCUAGACACAUGAGGAUCACCCAUGUAUGUGUAUAGAAGGCGAUAUUAACAGCAUGUUACAUGCA | 43.3 | 16.4 | – | – |
| CAUCCACGGUAGAAGGGACUAGGCACAUGAGGAUCACCCAUGUCCUUUCCCAACUUGUGCCGCGGUCAGGAUAUACCGGGUCGG | – | – | 12.5 | 20 |
| GGUAGACAAAGUCUACCAUUACGAACAUGAGGAUCACCCAUGUAGGAUAUGCUACUCAAAGAGUAGCAGAAGGACAUGUGUCUU | – | – | 29.8 | 143 |
| GCUGCGCGAGGAUAUGCGGUUUGUGCUGUGGCCCGUGGCGUACAUGAGGAUCACCCAUGUAGAAGGCGUGUGGG | – | – | 26.1 | 28.9 |
